# Results pooled from the literature.
# Compare with care: the assays were run in different laboratories.
# AMY2: Pancreatic alpha-amylase (AMY2, Sus scrofa, UniProt P00690)
# IAPP: Islet amyloid polypeptide (IAPP, Homo sapiens, UniProt P10997)
# malE: malE (Escherichia coli, UniProt P0AEX9)
Compound,target,test,setting,measurement,value
FC(F)(F)c1ccc(/C=N/N=C/c2ccc(C(F)(F)F)cc2)cc1,AMY2,"enzyme activity, inhibitor",,IC50,270 µM
CC(=O)Nc1ccc(Nc2nc(-c3sc(N)nc3C)cs2)cc1,"Lysyl oxidase homolog 2 (LOXL2, Homo sapiens, UniProt Q9Y4K0)","enzyme activity, inhibitor, fluorescence",with preincubation,IC50,0.95 µM
COc1ccc(-c2cc(=O)c3c(OC)c(OC)c(OC)cc3o2)cc1OC,IAPP,"binding, ITC",,Kd,3.06 µM
C[C@H]1O[C@H](O[C@H]2[C@H](O)[C@@H](O)[C@@H](O[C@H]3[C@H](O)[C@@H](O)C(O)O[C@@H]3CO)O[C@@H]2CO)[C@H](O)[C@@H](O)[C@@H]1N[C@H]1C=C(CO)[C@@H](O)[C@H](O)[C@H]1O (stereo partly drawn),malE,"binding, ITC",,Kd,0.36 µM
Clc1ccccc1/C=N/N=C/c1ccccc1Cl,AMY2,"enzyme activity, inhibitor",,IC50,478 µM
COc1ccc(-c2cc(=O)c3c(OC)c(OC)c(OC)c(OC)c3o2)cc1OC,IAPP,"binding, ITC",,Kd,2.79 µM
CC(C)(C)OC(=O)N1CCN(Cc2ccn(Cc3ccc(Cl)cc3)c(=O)c2O)CC1,"Lysine-specific demethylase 4D (KDM4D, Homo sapiens, UniProt Q6B0I6)","enzyme activity, inhibitor",,IC50,3.35 µM
OC[C@@H](O)[C@@H](O[C@H]1O[C@H](CO)[C@@H](O[C@H]2O[C@H](CO)[C@@H](O[C@H]3O[C@H](CO)[C@@H](O)[C@H](O)[C@H]3O)[C@H](O)[C@H]2O)[C@H](O)[C@H]1O)[C@H](O)[C@@H](O)CO,malE,"binding, ITC",,Kd,4.44 µM
CCCc1ccc(O)c(OC)c1,"OR8H1 (Homo sapiens, UniProt Q8NGG4)","cAMP, agonist, luciferase",,EC50,> 600 µM
